Hits are enriched below; roughly 4.7% of the tested compounds scored in any of these assays.
MrgX1 antag: human MrgX1 receptor antagonism, primary screen; Q96LB2; MRGX1-HEK293 calcium flux, Fluo-4, BAM8-22 antagonism; stronger effect = lower value; B-score at 10 µM; actives 1.3% (n = 310,000); AID 588676;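 active = calcium-response B-score plate-corrected more than 3 library SD below zero, starting fluorescence within 5 deviations, no agonist response on first addition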;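 also: peak minus trough fluorescence over baseline after final BAM8-22 challenge near maximal dose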
Target sequence (Q96LB2 whole entry, looked up): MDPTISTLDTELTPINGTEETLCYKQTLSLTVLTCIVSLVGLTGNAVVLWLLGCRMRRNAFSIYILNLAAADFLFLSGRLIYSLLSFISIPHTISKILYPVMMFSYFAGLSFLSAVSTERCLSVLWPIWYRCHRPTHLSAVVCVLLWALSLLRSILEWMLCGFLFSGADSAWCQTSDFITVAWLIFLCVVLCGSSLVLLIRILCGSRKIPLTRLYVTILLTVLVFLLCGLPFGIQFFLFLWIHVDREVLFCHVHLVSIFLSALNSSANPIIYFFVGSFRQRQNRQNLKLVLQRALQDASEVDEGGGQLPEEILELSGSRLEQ
RGS4 pot: potentiators or activators of RGS4; HEK293 M3R/inducible RGS4, carbachol calcium flux Fluo4; stronger effect = lower value; B-score at 10 µM; actives 0.92% (n = 310,000); AID 463111;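 active = B-score of the integrated calcium signal more than 4 SD below the library mean, with starting fluorescence not abnormally high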;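 also: negative B-score means reduced calcium response which marks RGS4 activation or potentiation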
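Assay system: HEK293 FlpIn-TREx cells, stable M3R, doxycycline-inducible RGS4 / Probe or stimulus: carbachol, ECmax concentration / Times: overnight RGS4 induction, 30 min dye load 37 °C, 20 min compound RT / Signal: kinetic calcium fluorescence imaging with Fluo4-AM dye, 2 µM / Measure: Agonist-evoked peak-minus-minimum fluorescence over baseline, integrated ratio, B score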
RGS4 inh: inhibitors of human RGS4; P49798; HEK293 M3R/RGS4 inducible, Fluo-4 calcium flux; stronger effect = higher value; triggered by carbachol at its EC20; B-score at 10 µM; actives 0.45% (n = 310,000); AID 463165;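 active = B-score, a plate-corrected calcium signal, over three deviations above library mean, with baseline fluorescence within five deviations of library mean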;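 also: RGS4 expression induced by doxycycline in cells with stable M3 receptor; B-score is computed from the integrated fluorescence ratio over baseline after carbachol; higher B-score means a larger calcium signal and so more RGS4 inhibition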
Target sequence (P49798 whole entry, looked up): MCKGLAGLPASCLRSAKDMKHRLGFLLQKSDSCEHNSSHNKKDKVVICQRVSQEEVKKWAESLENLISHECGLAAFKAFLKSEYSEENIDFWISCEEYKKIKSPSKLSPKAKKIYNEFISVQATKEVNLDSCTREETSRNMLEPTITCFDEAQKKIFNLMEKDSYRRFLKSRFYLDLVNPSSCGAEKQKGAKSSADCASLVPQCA
MrgX1 ag: agonists of human MrgX1 receptor. MrgX1-HEK293 cells, Fluo-4 calcium fluorescence, agonist mode; stronger effect = higher value. actives 0.44% (n = 310,000). B-score at 10 µM;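 active = calcium response B-score plate-corrected fluorescence ratio at least 3 library SD, with starting fluorescence B-score inside 5 SD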
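Material – MrgX1-expressing HEK293 cells · Input – 15,000 cells seeded per well · Dosing – compound as first of three additions · Times – overnight seeding, then 1 h dark dye loading · Measured by – kinetic Fluo-4 NW fluorescence of intracellular calcium · Read-out – B-scored fluorescence response ratio · Benchmarks – positive and negative control wells on each plate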
KCC2 mod: modulates chloride dependent transport by human KCC2; Q9H2X9; KCC2 cells, thallium flux FluoZin-2 fluorescence; B-score of Tl+ flux slope (higher = more flux/activation; lower = inhibition) at 10 µM; actives 2.2% (n = 190,000); AID 1456;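 active = thallium flux slope and its plate-corrected score both differing from the plate sample mean at a set confidence after two filtering rounds, in either direction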;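 also: slope of fluorescence scaled to starting intensity during 10 to 20 s after thallium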
MrgX1 PAM: human MrgX1 positive allosteric modulation, primary screen. Q96LB2. MrgX1-HEK293, Fluo-4 calcium flux, FDSS; stronger effect = higher value. B-score at 10 µM. actives 0.63% (n = 310,000). AID 588675;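 active = plate-corrected calcium response at least 3 library SD above typical, normal starting fluorescence, not activating the receptor alone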;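 also: compound read alongside a low EC10 to EC30 dose of BAM8-22 agonist; peak minus trough fluorescence over baseline measured at the second addition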
MrgX1 antag conf: reconfirmed antagonist of human MrgX1 receptor signaling; shares compounds with MrgX1 antag; MrgX1-HEK293, BAM8-22 calcium flux, Fluo-4; stronger effect = lower value; remaining BAM8-22 calcium response % of control (stronger effect = lower value), % at 10 µM; actives 19% (n = 2,300); AID 602420;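 active = remaining agonist calcium response no higher than 100% minus 3 SD of agonist-only control wells, with starting fluorescence near control levels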;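 also: agonist BAM8-22 given at a near maximal EC90 to ECmax level; peak minus minimum fluorescence divided by baseline after agonist addition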
HEK293 Ca flux: counter-screen for MrgX1 antagonists: effect in parental HEK293 cells | fluorescence ratio F(max-min)/F0 at 10 µM | Fluo-4 calcium fluorescence, FDSS | shares compounds with MrgX1 antag | actives 2% (n = 4,000);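 active = duplicate-averaged calcium fluorescence ratio at least three times the standard deviation of buffer wells, a nonspecific response in parental cells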
HEK293 Ca counter: MrgX1 allosteric activator counter-screen hit in parental HEK293 cells | shares compounds with MrgX1 antag | parental HEK293 calcium flux, Fluo-4 fluorescence ratio; stronger effect = higher value | fluorescence ratio F(max-min)/F0 at 10 µM | actives 0.4% (n = 4,000) | AID 624114;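 active = calcium fluorescence ratio, averaged over duplicates, at least 3 SD of the buffer-well ratio, meaning a nonspecific response in receptor-free cells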;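 also: untransfected parental HEK293 lacking MrgX1 used as counterscreen for MrgX1 allosteric activators; fluorescence change taken during the second addition on a kinetic imager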
HEK293 Ca cntr2: counter-screen for MrgX1 activators: effect in parental HEK293 cells; shares compounds with MrgX1 antag; Fluo-4 calcium fluorescence (FDSS); stronger effect = higher value; fluorescence ratio F(max-min)/F0 at 10 µM; actives 8.7% (n = 4,000); AID 624115;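 active = calcium fluorescence ratio at least three times the spread of buffer wells, meaning a non-specific response in parental cells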
Large screens that a line does not name were inactive (follow-up assays come after a bar, where shown); ! = a repeat was not active.

NC(=S)Nc1cc2ccccc2c2ccccc12	MrgX1 antag -4.77 (no result: KCC2 mod) | MrgX1 antag conf inactive | HEK293 Ca flux inactive | HEK293 Ca counter inactive | HEK293 Ca cntr2 inactive
FC(F)(F)c1ccccc1NC(=S)N1CCN(Cc2ccc3c(c2)OCO3)CC1	MrgX1 antag -7.43 | MrgX1 antag conf inactive | HEK293 Ca flux inactive | HEK293 Ca counter inactive | HEK293 Ca cntr2 inactive
O=C(CCCNS(=O)(=O)c1ccccc1)NCc1ccco1	none
CN1CCN(c2ccc(Cl)cc2NC(=O)CN2C(=O)NC(C)(c3ccccc3)C2=O)CC1 (centres undefined)	MrgX1 antag -4.5 (no result: KCC2 mod) | MrgX1 antag conf inactive | HEK293 Ca flux inactive | HEK293 Ca counter inactive | HEK293 Ca cntr2 inactive
COc1ccc(-c2cc(-c3ccccc3)nc(-c3ccc4c(c3)NC(=O)CO4)c2)cc1	MrgX1 antag -5.9 | MrgX1 antag conf inactive | HEK293 Ca flux inactive | HEK293 Ca counter inactive | HEK293 Ca cntr2 inactive
CC1(C)CC(=O)c2c(-c3cccs3)n[nH]c2C1	MrgX1 antag -5.43 (no result: KCC2 mod) | MrgX1 antag conf inactive | HEK293 Ca flux inactive | HEK293 Ca counter inactive | HEK293 Ca cntr2 inactive
CCOC(=O)C1(Cc2ccccc2)CCN(Cc2cnn(-c3ccccc3)c2)CC1	MrgX1 antag -6 | MrgX1 antag conf 73% | HEK293 Ca flux inactive | HEK293 Ca counter inactive | HEK293 Ca cntr2 inactive
O=C1CC(N2CCSCC2)C(=O)N1c1cccc(Br)c1 (centres undefined)	MrgX1 antag -9.1 | MrgX1 antag conf inactive | HEK293 Ca flux inactive | HEK293 Ca counter inactive | HEK293 Ca cntr2 inactive
CC(CNC(=O)CCn1ccc2cc(S(=O)(=O)N3CCCC3)ccc21)c1ccccc1 (centres undefined)	none (no result: KCC2 mod)
Cc1ccc(NC(=O)Cc2c(Cl)cccc2Cl)cc1S(=O)(=O)N(C)C	MrgX1 antag -19 | MrgX1 antag conf inactive | HEK293 Ca flux inactive | HEK293 Ca counter inactive | HEK293 Ca cntr2 inactive
COc1ccccc1N1CCN(C(=O)C2CCCO2)CC1 (centres undefined)	MrgX1 antag -8.2 | MrgX1 antag conf inactive | HEK293 Ca flux inactive | HEK293 Ca counter inactive | HEK293 Ca cntr2 inactive
CCCCOC(=O)c1ccc(NC(=S)NC(=O)c2ccco2)cc1	none (no result: KCC2 mod)
C[C@H](NC(=O)c1ccccc1)C(=O)N1CCN(c2ccccc2)CC1	none (no result: KCC2 mod)
COc1ccc(N(CC(=O)NC(C)(C)C)C(=O)CCC(=O)Nc2nccs2)c(OC)c1	none (no result: KCC2 mod)
CCOC(=O)c1ccc(COC(=O)c2ccc3c(c2)-c2ccccc2C3=O)cc1	none
Cc1ccc2nc(SCCC#N)nc(C)c2c1	MrgX1 antag -8.06 | MrgX1 antag conf inactive | HEK293 Ca flux inactive | HEK293 Ca counter inactive | HEK293 Ca cntr2 inactive
CC(Oc1ccccc1Cl)c1nnc(N)s1 (centres undefined)	MrgX1 antag -7.82 | MrgX1 antag conf inactive | HEK293 Ca flux inactive | HEK293 Ca counter inactive | HEK293 Ca cntr2 inactive
O=S1(=O)N=C(N(CCO)/N=C/c2ccc(Cl)cc2)c2ccccc21	none (no result: KCC2 mod)
CCOC(=O)c1c(C)nc2c(c1-c1cc(OC)ccc1OC)C(=O)c1ccccc1-2	none (no result: KCC2 mod)
CCOc1cc(C(=O)Nn2cnnc2)cc(OCC)c1OCC	MrgX1 antag -4.6 | MrgX1 antag conf inactive | HEK293 Ca flux inactive | HEK293 Ca counter inactive | HEK293 Ca cntr2 inactive
Cc1ccccc1OCCN(C#N)c1nc(N(C)C)nc(N(C)C)n1	MrgX1 antag -4.93 | MrgX1 antag conf inactive | HEK293 Ca flux inactive | HEK293 Ca counter inactive | HEK293 Ca cntr2 inactive
O=C(CSc1nc2scc(-c3ccccc3)c2c(=O)[nH]1)N1CCOCC1	MrgX1 antag -9.09 (no result: KCC2 mod) | MrgX1 antag conf inactive | HEK293 Ca flux inactive | HEK293 Ca counter inactive | HEK293 Ca cntr2 inactive
COC(=O)CCC(=O)Nc1cccc(Cl)c1	MrgX1 antag -5.4 | MrgX1 antag conf 84% | HEK293 Ca flux inactive | HEK293 Ca counter inactive | HEK293 Ca cntr2 inactive
O=c1cc(N2CCCCC2)nc2n1CCCS2	MrgX1 antag -5.4 (no result: KCC2 mod) | MrgX1 antag conf inactive | HEK293 Ca flux inactive | HEK293 Ca counter inactive | HEK293 Ca cntr2 inactive
c1cncc(-c2nc(NCc3cccs3)c3ccccc3n2)c1	none
Cc1cccc(NC(=O)c2ccccc2NC(=O)C2CCCCC2)c1C	MrgX1 antag -5 | MrgX1 antag conf inactive | HEK293 Ca flux inactive | HEK293 Ca counter inactive | HEK293 Ca cntr2 inactive
CCOC(=O)C1(Cc2ccccc2)CCCN(Cc2ccccn2)C1 (centres undefined)	none
CN1CCN(Cc2nc3ccccc3c(=O)n2CC#N)CC1	MrgX1 antag -5.6 | MrgX1 antag conf inactive | HEK293 Ca flux inactive | HEK293 Ca counter inactive | HEK293 Ca cntr2 inactive
Cc1ccccc1NC(=S)N1CCN(Cc2ccc3c(c2)OCO3)CC1	none
Cc1ccc(NC(=O)c2ccc3c(c2)CCN3S(C)(=O)=O)c(C)c1	none (no result: KCC2 mod)
Cc1c(Cl)cccc1NC(=S)NNS(=O)(=O)c1ccc([N+](=O)[O-])cc1	none (no result: KCC2 mod)
O=C(COc1ccc(S(=O)(=O)N2CCCCC2)cc1)N1CCCC1	none (no result: KCC2 mod)
CC(C)(C)c1cccc(Oc2nn[nH]n2)c1	MrgX1 antag -6.9 (no result: KCC2 mod) | MrgX1 antag conf inactive | HEK293 Ca flux inactive | HEK293 Ca counter inactive | HEK293 Ca cntr2 inactive
Cc1sc2nc(SCC(=O)N3CCCCC3)[nH]c(=O)c2c1C	MrgX1 antag -7.32 | MrgX1 antag conf inactive | HEK293 Ca flux inactive | HEK293 Ca counter inactive | HEK293 Ca cntr2 inactive
Cc1cccc(CSc2nc(N)c(C#N)c(-c3cccs3)c2C#N)c1	none
Cc1cccc(-n2c(SCC(N)=O)nnc2-c2ccccn2)c1C	MrgX1 antag -8.27 | MrgX1 antag conf inactive | HEK293 Ca flux inactive | HEK293 Ca counter inactive | HEK293 Ca cntr2 inactive
COc1cccc(CC2(CO)CCCN(Cc3cn[nH]c3-c3ccccc3)C2)c1 (centres undefined)	MrgX1 antag -5.01 (no result: KCC2 mod) | MrgX1 antag conf 72.3% | HEK293 Ca flux inactive | HEK293 Ca counter inactive | HEK293 Ca cntr2 inactive
Cc1ccc(S(=O)c2snnc2C)cc1 (centres undefined)	none (no result: KCC2 mod)
